Screens as filed in PubChem.
Most compounds without a hit are left out; they make up all but 3.1% or so of the library.
CSN inh: inhibitors of human CSN-mediated cullin deneddylation. Q92905. 360,000 compounds, 0.38% hits. inhibition, % at 12.5 µM. Purified CSN, SCF-Nedd8-OG deneddylation, fluorescence polarization;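 active means pattern-corrected inhibition above about 35%, with an unprinted fluorescence ratio check between 0.5 and 1.5, limit read from the data, passing the limit was not always enough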
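test system = HEK293T-derived human Csn5 enzyme | amount = 0.24 nM Csn5 enzyme, final concentration | medium = Tris/NaCl/DTT buffer, pH 7.5 | schedule = 90 min reaction at room temperature | signal = FP | evaluation = inhibition of Csn5 cleavage, % | compound dosing = single dose of 12.5 µM compound with 0.25% DMSO | probe or stimulus = 10 nM SCFSkp2-Nedd8OG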
LEDGF integ inh: blocks HIV-1 LEDGF/p75-dependent DNA integration; TR-FRET IN-LEDGF/p75 DNA integration, Eu/Cy5; inhibition, % at 3.7 µM; 370,000 compounds, 0.64% hits; AID 743269;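 active means inhibition above the screen-wide mean plus 3 SD, cut at about 13% in these data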;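 further: signal is the Cy5 over europium emission ratio at 671 and 618 nm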
MBD2 inh: MBD2-methylated oligo binding inhibition; Q9UBB5; TR-FRET, MBD2 binding to methylated oligonucleotide; inhibition, % at 4.4 µM; 370,000 compounds, 0.31% hits; AID 686964; in the data active means inhibition above about 13%
rCAG binder: r(CAG) repeat RNA binding; TO-PRO-1 dye displacement fluorescence; inhibition, % at 3 µM; 370,000 compounds, 1.3% hits;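 active means inhibition above the plate cutoff, the mean of all test compounds on that plate plus 3 SD, cut at about 35% in these data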;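 further: higher means more dye released from RNA so lower well fluorescence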
ATG4B inh: ATG4B (human) cysteine protease inhibition | ATG4B cleavage of LC3-PLA2, NBD-HPC fluorescence, 1 h | inhibition, % at 8.33 µM | 340,000 compounds, 0.51% hits; in the data active means inhibition above about 40%
Target sequence (Q9Y4P1 whole entry, looked up): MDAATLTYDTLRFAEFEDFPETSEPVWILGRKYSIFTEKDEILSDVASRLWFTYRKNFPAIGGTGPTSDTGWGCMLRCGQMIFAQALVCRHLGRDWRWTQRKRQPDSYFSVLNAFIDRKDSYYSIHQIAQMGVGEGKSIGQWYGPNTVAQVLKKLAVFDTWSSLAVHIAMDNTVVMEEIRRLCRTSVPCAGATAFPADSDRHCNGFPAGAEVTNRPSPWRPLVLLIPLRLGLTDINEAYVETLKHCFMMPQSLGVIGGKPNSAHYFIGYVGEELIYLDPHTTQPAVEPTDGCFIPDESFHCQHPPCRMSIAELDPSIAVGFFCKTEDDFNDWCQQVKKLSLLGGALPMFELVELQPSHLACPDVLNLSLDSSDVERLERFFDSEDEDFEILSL
UHRF1 MBD2 ctr: blocks human UHRF1 binding to methylated DNA. UHRF1 binding to methylated oligo, TR-FRET. inhibition, % at 4.4 µM. 370,000 compounds, 0.75% hits. AID 687016; in the data active means inhibition above about 21%;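 further: UHRF1 SRA domain binding a hemimethylated CpG hairpin DNA probe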
rCAG binder conf: r(CAG) RNA repeat binding, confirmation; shares compounds with rCAG binder; TO-PRO-1 dye displacement fluorescence; inhibition, % at 3 µM; 4,300 compounds, 70% hits; AID 652065;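 active means inhibition above a per-plate cutoff, the mean inhibition of sample wells plus 3 SD, cut at about 35% in these data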;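 further: loss of TO-PRO-1 fluorescence as compound displaces dye from 1x1 AA loop RNA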
dCAG dye counter: disrupts DNA CAG TO-PRO-1 complex, flagging rCAG hits; shares compounds with rCAG binder; d(CAG) DNA oligo TO-PRO-1 dye displacement, fluorescence; inhibition, % at 3 µM; 4,300 compounds, 94% hits; AID 652068;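 active means inhibition above its plate's cutoff, the mean test-well inhibition plus 3 SD, cut at about 4.8% in these data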;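 further: hits displace the dye from DNA and so lower well fluorescence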
A number is an active result; 0 = inactive; - = no result shown.

SMILES	CSN inh	LEDGF integ inh	MBD2 inh	rCAG binder	ATG4B inh	UHRF1 MBD2 ctr	rCAG binder conf	dCAG dye counter
COC(=O)[C@]12C[C@H](CC(=O)NCCCCc3ccccc3)C(=O)N(CCc3ccc(OC)c(OC)c3)C1=C[C@H](C(C)C)O[C@@H]2C1CC1	-	0	0	0	-	0	-	-
CCc1ccc(CC2S/C(=C(\C#N)C(C)=O)NC2=O)cc1 (stereo unspecified)	0	0	0	37.2	0	0	0	0
COc1ccccc1NS(=O)(=O)c1cc([N+](=O)[O-])ccc1N/N=C/c1c[nH]c2ccccc12	0	0	0	74.4	0	0	71.2	35.6
Clc1ccc(-c2nc3ccc(Br)cn3c2Cc2ccsc2)cc1	0	0	0	43	-	0	0	7.8
COC(=O)[C@]12C[C@H](CC(=O)N3CCN(C(=O)C4CC4)CC3)C(=O)N(CCC3=CCCCC3)C1=C[C@H](C1CCCC1)O[C@@H]2C	-	0	0	0	-	0	-	-
CCOc1ccc(S(=O)(=O)Nc2ccccc2C(=O)Nc2ccccc2N2CCOCC2)cc1	0	0	0	0	0	0	-	-
CCN(CC)C(=O)CC[C@H]1CC[C@]2(CCCN(Cc3ccccn3)C2)O1	-	0	0	0	-	0	-	-
Clc1ccc(CN(Cc2ccc(Cl)cc2)c2nn[nH]n2)cc1	0	0	0	38.6	0	0	0	5.4
O=C(N[C@H](C(=O)N1CCC[C@H]1C(=O)NC1CCCC1)C1CCCCC1)C1CCCC1	-	0	0	0	-	0	-	-
Cc1ccc2nc(N/N=C/c3ccccc3C#N)nc(-c3ccccc3)c2c1	0	-	-	-	0	-	-	-
NNC(=O)c1cc2ccccc2cc1NS(=O)(=O)c1ccccc1	0	0	0	54	0	0	0	5.0
COc1cc(NS(=O)(=O)c2ccc(NC(=O)COc3ccc(C)cc3)cc2)nc(OC)n1	0	0	0	38	0	0	0	10
Cc1ccccc1S(=O)(=O)NC(=O)C1(C)CCN1C(=O)c1ccccc1CCc1ccccc1 (stereo unspecified)	0	0	0	50	-	0	41	10
O=C(Nc1c(-c2ccccc2)nc2ncccn12)c1ccc(F)cc1	-	0	0	0	-	0	-	-
Cc1c(Cl)c([N+](=O)[O-])nn1CCCC(=O)Nc1cccc(O)c1	0	0	0	0	0	0	-	-
CCOc1ccc(-c2ccc(NS(=O)(=O)c3cc([N+](=O)[O-])c(C)c([N+](=O)[O-])c3)cc2)nn1	0	0	0	67.7	0	0	44.1	13.7
N#Cc1c2nc3ccccc3nc2n2cc(NC(=O)c3ccc(F)cc3)ccc12	0	0	0	36	0	0	42	20
CCCCCCCCN1CN2Cc3cc(F)ccc3C2CS1(=O)=O (stereo unspecified)	-	0	0	0	-	0	-	-
CC(/C=C1\SC(=S)N(CCC(=O)Nc2cccc(C(=O)O)c2)C1=O)=C\c1ccccc1	0	0	0	37	0	0	88	62
CCC(=O)NC(NC(=S)Nc1ccc(S(N)(=O)=O)cc1)C(Cl)(Cl)Cl (stereo unspecified)	0	0	0	53	0	0	0	0
O=C(c1ccco1)[C@@H]1[C@@H]2C(=O)N(c3ccc(Br)cc3)C(=O)[C@@H]2C2c3ccccc3C=CN21 (stereo partly specified)	0	0	0	38	0	0	0	16
COc1ccc(C=NNc2ccc([N+](=O)[O-])cc2S(=O)(=O)Nc2ccccc2C(=O)O)cc1OC	0	0	0	90.3	0	0	93.6	75.0
Cc1ccc(NC(=O)CSc2sc3c(O)cc(=O)[nH]c3c2C#N)c(F)c1	0	0	0	45	0	0	0	11
CC(=O)Nc1ccc(S(=O)(=O)Nc2cccc(C(=O)Nc3ccccc3C(=O)O)c2)cc1	0	0	0	47	0	0	0	4.7
O=C1CCC[C@H]2C[C@H](NCc3ccc(Cl)c(Cl)c3)CC[C@]23CCCN13	-	0	0	-	-	0	-	-
